Test [1] in a line: Antiproliferative activity against human HCT15 cells after 72 hrs by CCK8 assay. It counts as functional, cell-based. The settings on record: HCT-15, 72 h. The procedure, abridged: (§1)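 Cells grown in RPMI 1640 with 10% FBS and 1% penicillin, 37 °C, 5% CO2. Seeded at 10^4 cells/well, 24 h at 37 °C, then compound for 72 h. CCK-8 (mitochondrial dehydrogenase) added, 4 h at 37 °C, absorbance read at 450 nm; IC50 derived. Compound stocks 20 mM in DMSO.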

Test [2] can be described thus: Antiproliferative activity against human BT474 cells after 72 hrs by CCK8 assay. The class given is functional, cell-based. To be noted: BT-474, 72 h. A digest of the protocol:
as §1
In general terms: Formazan colour is commonly taken as a measure of viable cells.

For the next test, the system named is T47D. Description: Antiproliferative activity against human T47D cells after 72 hrs by CCK8 assay. It counts as functional, cell-based. The procedure, abridged: as §1
The target in test [3] is DNA topoisomerase 2-alpha (Homo sapiens) (UniProt P11388). Description: Inhibition of human recombinant topoisomerase 2alpha assessed as relaxation of supercoiled plasmid DNA pBR322 at 100 uM after 30 mins by ethidium bromide staining based agarose gel electrophoresis. The procedure, abridged: (§2)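 Human topo IIα (1 unit) and 100 ng supercoiled pBR322 incubated 30 min at 37 °C in 10 mM Tris-HCl pH 7.9, 50 mM NaCl, 5 mM MgCl2, 1 mM EDTA, 1 mM ATP, 15 µg/mL BSA. Stopped with 7 mM EDTA; 0.8% agarose in TAE, ethidium bromide stain, UV quantitation as % relaxation inhibition.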

Test [4] has the same target. To be noted: 100 uM.
Test [5] deals with HCT-15. Description: Inhibition of human recombinant topoisomerase mediated DNA relaxation in human HCT15 nuclear lysate at 50 uM preincubated for 24 hrs followed by addition of pBR322 plasmid measured after 30 mins by ethidium bromide staining based agarose gel electrophoresis. The procedure, abridged:
(§3)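 HCT15 cells treated 24 h with compound, harvested, nuclear lysates prepared and protein measured by Bradford. 100 µg nuclear protein plus 100 ng pBR322 in buffer with Tris-Cl pH 7.5, MgCl2, ATP, EDTA, DTT, KCl, BSA, 30 min at 37 °C. Analyzed on 0.9% agarose with ethidium bromide; lysate-free plasmid control.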

Test [6] addresses DNA topoisomerase 2-alpha (Homo sapiens) (UniProt P11388). Description: Inhibition of human recombinant topoisomerase 2alpha using supercoiled pUC18 as substrate assessed as hydrolysis of ATP preincubated for 30 mins followed by ATP addition measured after 30 mins by malachite green phosphate based ELISA microplate reader analysis.
Test [7] deals with T1, DNA topoisomerase 1 (Homo sapiens) (UniProt P11387).
T1 sequence (whole entry): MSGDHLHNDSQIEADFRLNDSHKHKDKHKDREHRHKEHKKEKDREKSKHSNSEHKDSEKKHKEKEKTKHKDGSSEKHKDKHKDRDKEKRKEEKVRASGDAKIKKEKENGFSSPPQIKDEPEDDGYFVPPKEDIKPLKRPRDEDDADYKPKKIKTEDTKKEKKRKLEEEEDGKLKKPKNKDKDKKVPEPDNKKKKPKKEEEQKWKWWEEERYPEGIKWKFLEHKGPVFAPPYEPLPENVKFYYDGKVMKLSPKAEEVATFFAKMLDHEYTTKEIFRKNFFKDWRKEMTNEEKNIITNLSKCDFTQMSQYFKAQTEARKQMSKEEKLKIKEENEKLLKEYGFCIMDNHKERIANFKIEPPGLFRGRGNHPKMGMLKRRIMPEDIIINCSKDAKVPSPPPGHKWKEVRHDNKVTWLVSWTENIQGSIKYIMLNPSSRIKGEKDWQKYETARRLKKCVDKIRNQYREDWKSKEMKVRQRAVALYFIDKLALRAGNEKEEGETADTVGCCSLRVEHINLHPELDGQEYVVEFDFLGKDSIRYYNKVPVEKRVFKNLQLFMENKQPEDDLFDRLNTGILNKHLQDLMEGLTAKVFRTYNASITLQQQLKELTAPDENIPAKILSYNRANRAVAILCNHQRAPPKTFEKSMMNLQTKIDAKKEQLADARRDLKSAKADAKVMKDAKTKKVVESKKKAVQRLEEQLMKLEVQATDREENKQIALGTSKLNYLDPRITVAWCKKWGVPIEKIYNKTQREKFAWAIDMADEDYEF
Description: Inhibition of human recombinant topoisomerase 1 assessed as relaxation of supercoiled plasmid DNA pBR322 at 100 uM after 30 mins by ethidium bromide staining based agarose gel electrophoresis. The procedure, abridged: (§4)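 Recombinant human topo I (1 unit) with 100 ng supercoiled pBR322, 30 min at 37 °C in 10 mM Tris-HCl pH 7.9, 150 mM NaCl, 0.1% BSA, 1 mM spermidine, 5% glycerol. Stopped with sarcosyl buffer; 0.8% agarose, 60 V 1 h in TAE, ethidium bromide stain 30 min, UV densitometry of relaxation as % inhibition.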

For test [8], the target named is DNA topoisomerase 2-alpha (Homo sapiens) (UniProt P11388). Description: Inhibition of human recombinant topoisomerase 2alpha assessed as relaxation of supercoiled plasmid DNA pBR322 at 20 uM after 30 mins by ethidium bromide staining based agarose gel electrophoresis. A digest of the protocol:
as §2

Test [9] concerns the target T1, DNA topoisomerase 1 (Homo sapiens). Description: Inhibition of human recombinant topoisomerase 1 assessed as relaxation of supercoiled plasmid DNA pBR322 at 20 uM after 30 mins by ethidium bromide staining based agarose gel electrophoresis. A digest of the protocol:
as §4

Test [10] addresses DNA topoisomerase 2-alpha (Homo sapiens) (UniProt P11388). Description: Activity at human recombinant topoisomerase 2alpha using supercoiled plasmid pBR322 as substrate assessed as stabilization of enzyme-DNA cleavage upto 300 uM after 20 mins by ethidium bromide staining based agarose gel electrophoresis. The procedure, abridged:
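Cleavage complex: 125 ng supercoiled pBR322 preincubated 10 min with 3 units human topo IIα, then compound added, 20 min at 37 °C in 10 µL. Stopped with SDS, proteinase K digestion 30 min at 45 °C, heated 2 min at 70 °C. Run on 0.8% agarose with 0.5 µg/mL ethidium bromide in TAE; linear DNA band quantified by UV imaging.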

Test [11] has the same target. Description: Competitive inhibition of human recombinant topoisomerase 2alpha at 5 to 250 uM using supercoiled plasmid pBR322 as substrate after 30 mins by ethidium bromide staining based agarose gel electrophoresis in presence of ATP.
Test [12] deals with HCT-15. Description: Inhibition of human recombinant topoisomerase mediated DNA relaxation in human HCT15 nuclear lysate at 100 uM preincubated for 24 hrs followed by addition of pBR322 plasmid measured after 30 mins by ethidium bromide staining based agarose gel electrophoresis. A digest of the protocol:
as §3

Structures can show the parent of a compound that is named as a salt. Active and inactive are the calls of the source. The rule behind the calls is not given here.

DNA topoisomerase 2-alpha (Homo sapiens), sequence (P11388 whole entry): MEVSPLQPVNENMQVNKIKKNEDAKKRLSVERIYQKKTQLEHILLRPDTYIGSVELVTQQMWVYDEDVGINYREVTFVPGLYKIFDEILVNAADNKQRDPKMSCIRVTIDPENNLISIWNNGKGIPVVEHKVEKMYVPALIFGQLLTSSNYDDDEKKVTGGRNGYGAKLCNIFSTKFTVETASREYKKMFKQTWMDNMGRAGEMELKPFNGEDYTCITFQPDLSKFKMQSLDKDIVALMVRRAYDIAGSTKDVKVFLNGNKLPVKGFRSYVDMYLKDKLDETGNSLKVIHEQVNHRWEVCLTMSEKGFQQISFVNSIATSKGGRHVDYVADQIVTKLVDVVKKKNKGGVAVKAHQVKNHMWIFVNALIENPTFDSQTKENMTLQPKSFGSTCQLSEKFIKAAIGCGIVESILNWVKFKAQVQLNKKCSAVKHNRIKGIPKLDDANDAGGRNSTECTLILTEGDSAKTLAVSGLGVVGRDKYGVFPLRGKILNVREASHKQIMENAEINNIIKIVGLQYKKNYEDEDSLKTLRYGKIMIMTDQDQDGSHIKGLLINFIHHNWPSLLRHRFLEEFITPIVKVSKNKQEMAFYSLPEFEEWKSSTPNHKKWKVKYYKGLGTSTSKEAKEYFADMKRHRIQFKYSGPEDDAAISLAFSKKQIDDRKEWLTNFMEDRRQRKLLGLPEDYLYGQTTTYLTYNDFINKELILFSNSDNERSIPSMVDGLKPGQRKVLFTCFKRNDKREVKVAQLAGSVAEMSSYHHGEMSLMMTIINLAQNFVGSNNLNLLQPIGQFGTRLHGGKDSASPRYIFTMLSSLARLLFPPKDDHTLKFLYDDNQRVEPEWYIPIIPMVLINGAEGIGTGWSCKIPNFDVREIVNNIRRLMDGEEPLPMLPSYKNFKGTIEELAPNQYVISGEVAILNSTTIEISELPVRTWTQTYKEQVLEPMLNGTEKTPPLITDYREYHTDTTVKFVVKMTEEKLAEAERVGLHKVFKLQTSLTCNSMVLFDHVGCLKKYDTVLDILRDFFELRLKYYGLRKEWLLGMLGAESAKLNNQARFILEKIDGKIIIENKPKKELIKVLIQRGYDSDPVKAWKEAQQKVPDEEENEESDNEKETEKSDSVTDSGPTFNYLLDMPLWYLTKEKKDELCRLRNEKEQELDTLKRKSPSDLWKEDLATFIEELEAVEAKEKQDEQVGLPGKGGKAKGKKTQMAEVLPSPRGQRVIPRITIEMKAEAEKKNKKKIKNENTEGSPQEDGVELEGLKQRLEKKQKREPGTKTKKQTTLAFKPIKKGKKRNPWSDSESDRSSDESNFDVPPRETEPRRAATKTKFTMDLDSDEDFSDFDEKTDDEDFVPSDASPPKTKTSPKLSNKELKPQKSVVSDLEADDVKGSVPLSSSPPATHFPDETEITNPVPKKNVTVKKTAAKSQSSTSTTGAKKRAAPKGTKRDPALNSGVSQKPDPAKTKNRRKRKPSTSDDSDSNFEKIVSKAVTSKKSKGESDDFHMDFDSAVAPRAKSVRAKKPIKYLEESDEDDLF

As a reminder, the IC50 is the point on the concentration scale where inhibition reaches its midpoint. In the case of `CC[C@@]1(O)C(=O)OCc2c1cc1n(c2=O)Cc2cc3ccccc3nc2-1` [CAMPTOTHECIN], the figures for the IC50 (in test [1]; in test [2]; in the test with T47D) were 7.1 µM, 7 µM and 4.1 µM, respectively.
Usually inhibition stands for the relative decrease from the control value, in per cent. On to `COc1cc([C@@H]2c3cc4c(cc3[C@@H](O[C@@H]3O[C@@H]5CO[C@@H](C)O[C@H]5[C@H](O)[C@H]3O)[C@H]3COC(=O)[C@H]23)OCO4)cc(OC)c1O` [ETOPOSIDE], for which the inhibition was 95.9% in [3], 36% in the test with HCT-15 [5] and “Dose-dependent effect” in [6]. Moreover, the inhibition entry in test [4] is “inactive”. Moreover, the IC50 turned out to be 6.9 µM in test [1], 6.6 µM in test [2] and 6.4 µM in the test on T47D.
For the compound `COc1ccc(C2CC(c3ccccc3)=NN2C(=O)c2ccncc2)cc1` (configuration not stated), the inhibition is 0% in test [7], 92.5% in test [3] and 0% in test [8]. Moreover, the values for the IC50 (in test [1]; in test [2]; with T47D) were 10.4 µM, over 50 µM and over 50 µM, respectively.
As for `COc1ccc(C2CC(c3ccccc3)=NN2C(=O)c2ccco2)cc1` (configuration not stated), the inhibition in test [7] turned out to be 0%; in test [3], 91.6%; in [8] it was 0%. The values for the IC50 (in [1]; in test [2]; with T47D) were 3.9 µM, over 50 µM and 27.3 µM, respectively.
In the case of `COc1ccccc1C1=NN(C(=O)c2ccncc2)C(c2ccc([N+](=O)[O-])cc2)C1` (configuration not stated), the inhibition in [7] was 0%; in test [3] it was 92.8%; in [8], 0%. For the same compound, the IC50 in test [1] is 2.6 µM; in [2] it was 7.2 µM; in the test with T47D, over 50 µM.
For `COc1ccc(C2CC(c3ccccc3)=NN2C(=O)c2nc3ccccc3s2)cc1` (configuration not stated), the figures for the inhibition in [7], in test [3] and in [8] were 0%, 91.2% and 0%, respectively. Further, the results for the IC50 (in test [1]; in test [2]; with T47D) were 1.9 µM, 6.3 µM and over 50 µM, respectively.
Regarding `COc1ccccc1C1=NN(C(=O)c2ccc([N+](=O)[O-])o2)C(c2ccc([N+](=O)[O-])cc2)C1` (configuration not stated), the inhibition in test [7] was found to be 0%; in test [3], 92.6%; in test [8], 2.9%. The IC50 (in [1]; in test [2]; with T47D) was over 50 µM throughout.
For `COc1ccc(C2=NN(C(=O)c3ccco3)C(c3ccco3)C2)cc1` (configuration not stated), the inhibition was determined as 0% in test [7], 94.1% in [3] and 0% in [8]. In addition, the IC50 is 4.3 µM in test [1], over 50 µM in [2] and 7.5 µM in the test on T47D.
Turning to `O=C(c1ccco1)N1N=C(c2ccc(Cl)cc2)CC1c1ccco1` (configuration not stated), the inhibition in [7] stood at 96.8%; in [9] it was 4%; in test [3], 93.1%; in [8], 1.3%. Besides, the IC50 (in test [1]; in test [2]; with T47D) was over 50 µM in each case.
On to `COc1ccc(C2CC(c3ccc(Cl)cc3)=NN2C(=O)c2nc3ccccc3s2)cc1` (configuration not stated), for which the inhibition was 0% in test [7]; 89.7% in test [3]; 0% in [8]; 85.4% in the test with HCT-15 [12]; 78% with HCT-15 [5]; “Dose-dependent effect” in test [6]. For the same compound, in test [10], the outcome was inactive. For the same compound, the inhibition entry in [11] is “Active”. Further, the results for the IC50 (in [1]; in test [2]; with T47D) were 4.1 µM, 7.2 µM and 6.6 µM, respectively.
With `O=C(c1ccncc1)N1N=C(c2ccc(Cl)cc2)CC1c1ccco1` (configuration not stated), the values for the inhibition in [7], in test [3] and in test [8] were 0%, 76% and 0%, respectively. The IC50 in test [1] was determined as 3.1 µM; in test [2], 6.5 µM; in the test on T47D, 7.9 µM.
Take `COc1cccc2c1C(=O)c1c(O)c3c(c(O)c1C2=O)C[C@@](O)(C(=O)CO)C[C@@H]3O[C@H]1C[C@H](N)[C@H](O)[C@H](C)O1` [DOXORUBICIN HYDROCHLORIDE]: the figures for the IC50 in test [1] and in [2] were 23 µM and 3.2 µM, respectively.

(Values after ChEMBL document CHEMBL3779813, “Design, synthesis, topoisomerase I & II inhibitory activity, antiproliferative activity, and structure-activity relationship study of pyrazoline derivatives: An ATP-competitive human topoisomerase IIα catalytic inhibitor” (Bioorg Med Chem, 2016).)
